Experimental data taken from ChEMBL document CHEMBL1146867, “Novel antibacterial class: a series of tetracyclic derivatives” (J Med Chem, 2006).
pIC50: −log10 of the molar value. ≈ marks a conversion by molar mass, not a printed value.

Tests used:
Assay type in all cases: functional
Streptococcus pneumoniae [1] = assay: Antibacterial activity against quinolone-resistant Streptococcus pneumoniae ATCC 7257
Outline: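 MIC by broth microdilution following National Committee for Clinical Laboratory Standards methods for dilution susceptibility testing of aerobically growing bacteria, against the quinolone-resistant S. pneumoniae strain 7257.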

Haemophilus influenzae = assay: Antibacterial activity against quinolone-susceptible Haemophilus influenzae 1435
Outline: (§1)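 MICs were determined by broth microdilution following the National Committee for Clinical Laboratory Standards method for aerobically growing bacteria.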

Streptococcus pneumoniae [2] = assay: Antibacterial activity against quinolone-susceptible Streptococcus pneumoniae ATCC 6303; outline: as §1
JIYOYE = assay: Cytotoxicity against human B cells by Jijoye assay; details: read-out: LD50 (the source's name)
Streptococcus pneumoniae [3] = assay: Inhibition on Streptococcus pneumoniae translation by transcription/translation coupled assay
Streptococcus pneumoniae [4] = assay: Inhibition on Streptococcus pneumoniae translation by uncoupled translation assay
Outline: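 The assay was cell-free and translation-only (uncoupled), using S. pneumoniae material. Dried test compound was mixed with S30 extract, luciferase-encoding mRNA and a complete amino acid mix. The mix was incubated to allow translation, and the reaction was stopped with kanamycin. Luciferin reagent was then added, and read-out was by flash luminescence. Results are given as IC50.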

| SMILES | MIC (Streptococcus pneumoniae [1]) [µg/mL] | MIC (Haemophilus influenzae) [µg/mL] | MIC (Streptococcus pneumoniae [2]) [µg/mL] | CC50 (JIYOYE) [µg/mL] | pIC50 (Streptococcus pneumoniae [3]) | pIC50 (Streptococcus pneumoniae [4]) |
| --- | --- | --- | --- | --- | --- | --- |
| O=C(O)c1cnc2nc(N3CCC[C@@H]3CO)c(F)cc2c1O | > 64 | > 64 | > 64 | > 100 | 4.12 | – |
| C=CC[C@H]1Oc2cc3c(O)c(C(=O)O)cnc3nc2N2CCC[C@@H]12 | > 64 | > 64 | > 64 | > 100 | – | < 3.52 |
| COc1ccc(Cn2cc(C(=O)O)c(=O)c3cc4c(nc32)N2CCC[C@@H]2CO4)c(OC)c1 | 16 (≈ 36.6 µM) | > 64 | > 64 | 6 (≈ 13.7 µM) | – | 3.64 |
| O=C(O)c1cnc2nc3c(cc2c1O)NC[C@@H]1CCCN31 | 8 (≈ 27.9 µM) | 8 (≈ 27.9 µM) | 16 (≈ 55.9 µM) | 18 (≈ 62.9 µM) | – | 5.00 |
| O=C(O)c1cnc2nc3c(cc2c1O)OC[C@@H]1C[C@@H](O)CN31 | 16 (≈ 52.8 µM) | 16 (≈ 52.8 µM) | 64 (≈ 211 µM) | > 100 | – | 5.16 |
| CC(C)(C)n1cc(C(=O)O)c(=O)c2cc3c(nc21)N1CCC[C@H]1C(=O)N3 | > 64 | > 32 | > 64 | > 100 | – | < 3.70 |
| O=C(O)c1cn(C2CC2)c2cc(N3CCNCC3)c(F)cc2c1=O [CIPROFLOXACIN] | 16 (≈ 48.3 µM) | – | 2 (≈ 6.04 µM) | – | – | 3.70 |
| O=C(O)c1cnc2nc3c(cc2c1O)OC[C@@H]1CCCN31 | 1 (≈ 3.48 µM) | 2 (≈ 6.96 µM) | 4 (≈ 13.9 µM) | > 100 | – | 5.28 |
| C[C@H]1Oc2cc3c(O)c(C(=O)O)cnc3nc2N2CCCC12 (single isomer, unassigned) | 32 (≈ 106 µM) | 64 (≈ 212 µM) | 64 (≈ 212 µM) | > 100 | – | 3.90 |
| O=C(O)c1cnc2nc3c(cc2c1O)OC[C@@H]1CCN31 | 2 (≈ 7.32 µM) | 8 (≈ 29.3 µM) | 16 (≈ 58.6 µM) | > 100 | – | 5.12 |
| O=C(O)c1cnc2nc3c(cc2c1O)N(c1ccccc1)C[C@@H]1CCCN31 | > 64 | > 64 | > 64 | > 100 | – | 4.19 |
| CC12CCCN1c1nc3ncc(C(=O)O)c(O)c3cc1OC2 (stereo unspecified) | 32 (≈ 106 µM) | 32 (≈ 106 µM) | > 64 | > 100 | – | 3.97 |
| C[C@@H]1Oc2cc3c(O)c(C(=O)O)cnc3nc2N2CCC[C@@H]12 | 4 (≈ 13.3 µM) | 32 (≈ 106 µM) | 8 (≈ 26.6 µM) | > 100 | – | 5.06 |
| O=C(O)c1cnc2nc(N3CCCC3)c(F)cc2c1O | 4 (≈ 14.4 µM) | < 1 | 16 (≈ 57.7 µM) | > 100 | – | – |
| C=CC[C@@H]1Oc2cc3c(O)c(C(=O)O)cnc3nc2N2CCC[C@@H]12 | 8 (≈ 24.4 µM) | 64 (≈ 196 µM) | > 64 | > 100 | – | 4.33 |
| CCN1CCOc2cc3c(O)c(C(=O)O)cnc3nc21 | 32 (≈ 116 µM) | 64 (≈ 233 µM) | > 64 | > 100 | – | 4.08 |
| COc1ccc(Cn2cc(C(=O)O)c(=O)c3cc4c(nc32)N2CCC[C@H]2CO4)c(OC)c1 | 32 (≈ 73.2 µM) | > 64 | > 64 | 12 (≈ 27.4 µM) | – | 4.24 |
| CN1C[C@@H]2CCCN2c2nc3ncc(C(=O)O)c(O)c3cc21 | 2 (≈ 6.66 µM) | 8 (≈ 26.6 µM) | 8 (≈ 26.6 µM) | > 100 | – | 6.05 |
| O=C(O)c1cnc2nc3c(cc2c1O)OC[C@H]1CCCN31 | 1 (≈ 3.48 µM) | 4 (≈ 13.9 µM) | 8 (≈ 27.8 µM) | > 100 | – | 4.98 |
| CN1CCOc2cc3c(O)c(C(=O)O)cnc3nc21 | 32 (≈ 122 µM) | 32 (≈ 122 µM) | > 64 | > 100 | – | 4.15 |
| N[C@H]1C[C@H]2COc3cc4c(O)c(C(=O)O)cnc4nc3N2C1 | > 64 | > 64 | > 64 | > 100 | – | 5.57 |
| O=C(O)c1cnc2nc3c(cc2c1O)OCCN3 | > 64 | 32 (≈ 129 µM) | > 64 | > 100 | – | 4.00 |
| O=C(O)c1cnc2nc3c(cc2c1O)OCC1CCCCN31 (stereo unspecified) | 16 (≈ 53.1 µM) | 8 (≈ 26.6 µM) | > 64 | > 100 | – | 4.20 |
| O=C(O)c1cnc2nc3c(cc2c1O)NC(=O)[C@@H]1CCCN31 | > 64 | > 64 | > 64 | > 100 | – | 4.66 |
| C=CCC12CCCN1c1nc3ncc(C(=O)O)c(O)c3cc1OC2 (stereo unspecified) | > 64 | > 64 | > 64 | > 100 | – | < 3.52 |
| O=C(O)c1cnc2cc(N3CCNCC3)c(F)cc2c1O | > 64 | – | > 64 | – | – | 3.85 |
| CC(=O)N1C[C@@H]2CCCN2c2nc3ncc(C(=O)O)c(O)c3cc21 | – | 4 (≈ 12.2 µM) | 16 (≈ 48.7 µM) | – | – | 5.15 |
| O=C(O)c1cn(C2CC2)c2nc3c(cc2c1=O)OC[C@@H]1CCCN31 | 8 (≈ 24.4 µM) | – | > 64 | – | – | < 4.00 |
